# Test results taken from PubChem BioAssay AID1424 (The Scripps Research Institute Molecular Screening Center, 2008).
# About 390 (0.18%) of roughly 220,000 compounds were called active. Shown is part of a subset that was picked to be rich in actives. Values without a mark were called inactive.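 Rule for the calls: active = activation above its plate's cutoff, the mean activation of test wells on that plate plus 3 SD (cut at about 19% in these data); inactive = the rest.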
# Tested on: transient receptor potential cation channel N1 (TRPN1/NompC), Danio rerio
# Test: zebrafish TRPN1 channel agonists, primary screen, cell-based, HEK293, calcium fluorescence (AID 1424);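 note: 0% = DMSO alone and 100% = 87 µM carbachol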
# Details: HEK293 zebrafish TRPN1-YFP, Fluo-8 calcium fluorescence; at 3 µM; hits give high values; 100% = response to 87 µM carbachol
# In short: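 Material – zebrafish TRPN1-YFP in HEK293 cells · Doses – 3 µM single point · Schedule – dye 1 h 37 °C plus 30 min RT · Signal – Fluo-8 calcium fluorescence, excitation 470-495 nm, emission 515-575 nm · Read-out – % activation versus carbachol response · Control set – carbachol high, DMSO low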
row,SMILES,activation
1,Cc1cccn2c(=O)c(/C=C3\SC(=S)N(CC(C)C)C3=O)c(NCCCOC(C)C)nc12,1.73%
2,CONc1nc2nonc2nc1NOC,2.6%
3,COc1ccc(N2C(=O)c3ccccc3NC2c2ccc(OC)c(CN3CCOCC3)c2)cc1 (stereo not drawn),0.64%
4,CN(CC(=O)Nc1cccc(F)c1)CC(=O)Nc1cccc([N+](=O)[O-])c1,44.2% (active)
5,NC(=O)CC[C@@H]1NC(=O)[C@@H]2CCCN2C(=O)c2cc([N+](=O)[O-])cc(F)c2NCCC[C@@H](C(N)=O)NC1=O,1.08%
6,COC(=O)/C(C#N)=C/c1occc1C,1.02%
7,O=C(COc1ccccc1)N1CCN=C1SCc1cccc(F)c1,-0.02%
8,O=C(COC(=O)c1ccc(F)cc1F)Nc1ncccn1,-0.68%
9,COc1ccc(C(=O)NC(=S)NNC(=O)CCc2ccccc2)cc1,12%
10,O=C(O)CCC(=O)Nc1nc2ccc([N+](=O)[O-])cc2s1,-0.08%
11,Cc1nn(-c2cc(Cl)ccc2N)c(=O)c2ccccc12,-1.21%
12,Cc1ccc(C(=O)Nc2nnc(-c3ccncc3)s2)o1,1.91%
13,Cc1cc(C)n(C(=O)CCNC(=O)c2ccccc2Cl)n1,0.31%
14,COc1cc(NC(=S)NCCSc2ccc(C)cc2)cc(OC)c1,-3.08%
15,O=C(CCc1ccccc1)Nc1ncc([N+](=O)[O-])s1,9.35%
16,CN(C)CCCN(Cc1cc2cc3c(cc2[nH]c1=O)OCCO3)C(=O)NC1CCCCC1,1.71%
17,CC(CNS(=O)(=O)c1ccc(Br)cc1)CN(C)C (stereo not drawn),0.45%
18,CCCCCc1ccc(-c2ccc(OCC)cc2)nc1,1.46%
19,O=C(N1CCCCC1)N1CCN(C(=O)N2CCCCC2)CC1,1.43%
20,COc1cc(OC)c(-n2c(C)cc(C=O)c2C)cc1Cl,-1.14%
21,O=C1CC(N2CCN(c3ccc(F)cc3)CC2)C(=O)N1c1ccccc1 (stereo not drawn),0.96%
22,Cc1cc(C)c(S(=O)(=O)N2CCOCC2)cc1C,-0.54%
23,CN1CCN(c2cc3c(cc2F)c(=O)c(C(=O)O)cn3CCF)CC1,1.93%
24,CCN(Cc1ccccc1)S(=O)(=O)c1cc(C(=O)O)ccc1OC,-2.45%

row,SMILES,activation
1,O=C(NCCc1c[nH]c2ccccc12)C(=O)NCC1CCCO1 (stereo not drawn),0.46%
2,C=C(C)CNC(=S)N/N=C/c1ccccc1OCC(=O)O,1.26%
3,Cc1cc(C)n(Cc2cnc(N3CCOCC3)s2)n1,0.48%
4,COc1ccc(C(=O)NC(=S)NNC(=O)c2c(-c3ccccc3)noc2C)cc1,44% (active)
5,O=C(NN=C1CCC(=NNC(=O)c2cccnc2)CC1)c1cccnc1,1.24%
6,Cc1cccc(C)c1Nc1c(-c2ccccc2O)nc2ncccn12,1.43%
7,CC(=O)Oc1ccccc1C(=O)Nc1ncc([N+](=O)[O-])s1,22.2% (active)
8,CCOP(=O)(OCC)C(Nc1ccc([N+](=O)[O-])cc1)c1ccc(Cl)cc1 (stereo not drawn),-1.18%
9,CCCCCCCCCOC1OC(CO)C(O)C(O)C1NC(C)=O (stereo not drawn),1.72%
10,CC#CC[N+](C)(C)CCCCCC,-0.58%
11,CCOc1ccc(-n2c(O)c(/C=N/c3ccnn3Cc3ccncc3)c3ccccc3c2=O)cc1,0.39%
12,Cc1cc(=O)oc2cc(OCCC[n+]3ccccc3)ccc12,0.59%
13,CCOC(=O)c1c(C)oc(C)c(C(=O)OCC)c1=O,1.29%
14,Cc1cc(Nc2ccc(Cl)cc2)nc(N2CCOCC2)n1,-0.78%
15,CCOc1ccc(NC(=O)c2ccccc2NS(C)(=O)=O)cc1,0.2%
16,Cc1ccc(NC(=O)CN(C)CC(=O)Nc2cccc(F)c2)cc1[N+](=O)[O-],8.52%
17,CCOC(=O)CC1C(=O)NCCN1c1nc2c(C)cccn2c(=O)c1/C=C1\SC(=S)N(C(C)CC)C1=O (stereo not drawn),23.3% (active)
18,CCOC(=O)/C(=N\Nc1ccccc1Cl)N(C)C1CCS(=O)(=O)C1 (stereo not drawn),-0.61%
19,CC(=O)Nc1ccccc1C(=O)C(=O)Nc1ccc(F)cc1,0%
20,Cc1ccc(O)c(NC(=S)NC(=O)COc2ccc(Br)cc2)c1,30.4% (active)
21,CC(=O)Nc1ccc(S(=O)(=O)Nc2ccc(-c3ccc4nnc(C)n4n3)cc2)cc1,0.58%
22,O=C(CNCc1ccc(Cl)cc1)Nc1cccc(C(=O)O)c1,0.21%
23,O=C(C1=C[C@H](c2ccc(C(F)(F)F)cc2)C[C@H](OCc2ccc(CO)cc2)O1)N1CCN(Cc2ccccc2)CC1,-0.62%
24,COc1ccccc1CSc1ncc(-c2ccc([N+](=O)[O-])cc2)[nH]1,-2.17%

row,SMILES,activation
1,CCOC12CC(C)(C)CC(C)(CC3=C1C(=O)CC(C)(C)C3)C2 (stereo not drawn),1.01%
2,N#C/C(=C/c1ccc(N2CCCCC2)o1)C(=O)NCCc1c[nH]c2ccccc12,29.5% (active)
3,CCOC(=O)/C(C#N)=C/c1ccc(N2CCCCC2)cc1,2.02%
4,CC(C)OC(=O)CN1CCN(c2ccc(Cl)cc2)CC1,4.98%
5,CC(=O)c1ccc(-c2ccc(Cn3c(C)nc4cc(N)c(C)nc43)cc2)cc1,0.89%
6,CC(NC(=O)COC(=O)c1ccc2c(c1)OCO2)c1ccccc1 (stereo not drawn),1%
7,CN(C)CCOCCOc1ccc(Cl)c2ccccc12,1.52%
8,Cc1cc(OCC(=O)NC2CCN(C)CC2)ccc1[N+](=O)[O-],1.92%
9,C=CCNC(=O)c1ccccc1NC(=O)c1ccc(Cl)c(S(=O)(=O)Nc2cccc(C)c2C)c1,1.27%
10,COCc1c(N)c(C)nc(Cl)c1C#N,-0.99%
11,O=C(COC(=O)c1c2c(nc3ccccc13)/C(=C\c1cccs1)CCC2)Nc1ccccc1Cl,-1.63%
12,COC(=O)c1ccc(C(NC(=O)OCc2ccccc2)/C(C)=C/[C@@H](C)C(=O)NCc2ccc(OC)c(OC)c2)cc1 (stereo partly drawn),-0.55%
13,NS(=O)(=O)c1ccc(NC(=O)COC(=O)c2cc3ccccc3oc2=O)cc1,0.38%
14,CN1CCN(NC(=O)c2ccc(S(=O)(=O)N3CCCCCC3)cc2)CC1,1.34%
15,CC(C[N+](C)(C)C)OC(N)=O (stereo not drawn),0.21%
16,O=C(COC(=O)c1ccco1)NCc1ccc(Cl)cc1,0.49%
17,Cc1cc(C)c2[nH]c(=O)c(CN(Cc3ccccc3)C(=S)NCCCN(C)C)cc2c1,-0.96%
18,O=C(Nc1nc2ccc([N+](=O)[O-])cc2s1)c1ccncc1,4.01%
19,O=C(O)CCn1c(SCc2cc(=O)n3ccccc3n2)nc2ccsc2c1=O,0.55%
20,Cc1ccc(N2C(=O)S/C(=C/c3cn(C)c4ccccc34)C2=O)cc1,1.3%
21,CCC(C)NC(=O)c1ccc(N2CCC3(CC2)OCCO3)c([N+](=O)[O-])c1 (stereo not drawn),0.89%
22,COc1ccc(COC(=O)N/N=C(\C)CC(=O)Nc2ccc(Cl)cc2)cc1,-1.28%
23,N#C/C(=C/c1cccc([N+](=O)[O-])c1)c1nnc2n1CCCCC2,2.1%
24,COCCCNC(=O)CNC(=S)N(Cc1cc(OC)c(OC)c(OC)c1)C1CCCC1,0.25%

row,SMILES,activation
1,COC(=O)c1cc(NC(=O)CN2CCN(C(C)=O)CC2)cc(C(=O)OC)c1,2.13%
2,CCOC(=O)C1(Cc2cccc(OC)c2)CCN(C(C)COC)CC1 (stereo not drawn),-0.77%
3,COCCN(Cc1cc2cc3c(cc2nc1Cl)OCO3)C(=O)c1cccc(C)c1,0.19%
4,CCCc1nnc(SCC(=O)N2C(C)CCCC2C)n1CC (stereo not drawn),37.6% (active)
5,Cc1cc(N2CCN(c3ccc(F)cc3)CC2)n2ncnc2n1,1.97%
6,Cc1ccc(N2CCN(S(=O)(=O)c3ccc(F)cc3)CC2)c(C)c1,-1.18%
7,CCn1c(CSc2ncccn2)nnc1SCC(=O)N1c2ccccc2CC1C (stereo not drawn),-0.46%
8,COc1cc(OC)c(-n2cc(-c3ccc(Cl)cc3)[nH]c2=O)cc1Cl,32.6% (active)
9,CCN(CC)c1ccc2cc(C(N)=O)/c(=N\NC(=O)c3ccncc3)oc2c1,31.1% (active)
10,CC(C)n1c(NCc2c[nH]c3ccccc23)nc2ccccc21,-0.19%
11,Cc1nc(=O)c(-c2ccccc2)c(C)n1-c1ccc(Br)cc1,1.06%
12,CCN(CC)c1ccc2cc(C(=O)O)c(=O)oc2c1,1.02%
13,CNC(=O)c1ccsc1NC(=O)c1ccc(S(=O)(=O)N2CCOCC2)cc1,2.83%
14,CSc1cccc(NC(=S)N(Cc2ccccc2)Cc2ccccn2)c1,-0.2%
15,O=[N+]([O-])/C=C1\CCCCCN1,3.32%
16,O=C1NCC(=O)N(Cc2ccccc2)/C1=C/c1ccccc1,0.65%
17,COC(=O)c1ccc(CN2CCC(CO)(Cc3ccc(OC)cc3)CC2)cc1,4.67%
18,O=C(/C=C/c1cccs1)NCc1cccnc1,0.53%
19,Cc1ccc(C2C(C#N)C(C#N)N3CCCN23)cc1 (stereo not drawn),-0.02%
20,COc1ccc(S(=O)(=O)NC(C)C)cc1C(=O)NC1CCCCC1,-0.93%
21,CCN1CCC2(CC1)N=C(c1ccc(F)cc1)C(=S)N2C(=O)c1ccc(C)cc1,-0.33%
